Data taken from paper PMC5856940 (Saudi Pharmaceutical Journal : SPJ, 2018).

Key:
HEK293T cells [1] = assay: Cytotoxicity screening of AHAMCs, trypan blue exclusion assay; format: cell-based, Human; conditions: 25 mM, 24 h
How it was run: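 HEK293T cells were grown in DMEM with 10% FBS, 1mM pyruvate and antibiotics/antifungal at 37 °C and 5% CO2. Cells were seeded at 1 × 10^6 per well, grown 24 h, then given fresh medium. Test compound (100 mM DMSO stock, diluted in DMSO then dH2O) was added at 25 mM for 24 h. Cells were trypsinised (0.5%) and live/dead cells counted by trypan blue on a Bürker hemocytometer under bright field.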

HEK293T cells [2] = assay: Dose-dependent response; format: cell-based, Human; conditions: 24 h; for cytotoxicity at higher concentrations: 50 and 100 mM; for IC50: cell death, trypan blue, 6.25-100 mM
How it was run: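 HEK293T cells were seeded at 1 × 10^6 per well and grown 24 h. Medium was replaced with medium holding test compound at 6.25, 12.5, 25, 50 or 100 mM for 24 h. Read-out was trypan blue exclusion, with % cell death = dead/total cells × 100. IC50 was taken from a fitted concentration–effect curve. Three technical and biological repeats were done.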

HEK293T cells [3] = assay: Differentiation of apoptosis and necrosis by PI staining; format: cell-based, Human; conditions: for cell death compared to the other compounds: IC50, 24 and 48 h
How it was run: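 HEK293T cells (1 × 10^6 per well) were grown 24 h, then resuspended in medium with test compound at one fixed concentration for 24 or 48 h. Cells were washed three times in DPBS, trypsinised, washed again, and stained 5 min with 1 mg/mL PI in 2× SSC. Nuclei were imaged by confocal microscopy (ex 535, em 617 nm) and scored as apoptotic or necrotic. About 100 cells were counted per sample, with three technical and biological repeats.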

HEK293T cells [4] = assay: Externalized phosphatidylserine, Annexin-V staining; format: cell-based, Human
How it was run: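 HEK293T cells were exposed to test compound for 24 or 48 h, trypsinised, washed three times in DPBS and resuspended in annexin-binding buffer. Alexa Fluor 350 Annexin-V conjugate was added for 15 min at 37 °C, and cells were washed in binding buffer. Imaging was by confocal microscopy (ex 346, em 442 nm). About 100 cells were analysed per sample, with three technical and biological repeats.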

1321N1 cells = assay: Cytotoxicity in glioma cells, trypan blue assay; format: cell-based, Human; conditions: 1321N1, 100 µM, 24 h
How it was run: (§1)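 U-87 MG cells were grown in MEM with L-glutamine, and 1321N1 cells in DMEM with L-glutamine plus 2 mM sodium pyruvate. Both media had 10% FBS, penicillin/streptomycin and amphotericin B, at 37 °C and 5% CO2. Cells were seeded at 1 × 10^5 per well, grown 48 h, then exposed 24 h to 100 µM test compound, 0.1% DMSO or 100 µM temozolomide. Cells were trypsinised and scored by trypan blue. Biological and technical repeats were run.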

U-87 MG cells = assay: Cytotoxicity in glioma cells, trypan blue assay; format: cell-based, Human; conditions: 100 µM, 24 h
How it was run: as §1

[5] = test system: Syrian Hamster Embryo (SHE) cells; conditions: 60 µM ref Hahnel et al., 1999; cited from earlier work

2-(2-(2,4-dioxopentan-3-ylidene)hydrazinyl)phenylarsonic acid [Compound 12]
cytotoxicity (HEK293T cells [1]): ≤ 30%

2-(2-(2-hydroxy-4-nitrophenyl)hydrazono)-2H-indene-1,3-dione [Compound 2]
cytotoxicity (HEK293T cells [1]): ≤ 30%

4-hydroxy-5-(2-(2,4,6-trioxo-tetrahydro-pyrimidin-5(6H) ylidene)hydrazinyl)benzene-1,3-disulfonic acid [Compound 6]
cytotoxicity (HEK293T cells [1]): 36% | cytotoxicity at higher concentrations (HEK293T cells [2]): did not elicit significant cytotoxicity | IC50 (HEK293T cells [2]): 77.08 ± 0.5 mM | cell death compared to the other compounds (HEK293T cells [3]): less cell death

5-(2-(2,4-dioxopentan-3-ylidene)hydrazinyl)-2,3-dihydrophthalazine-1,4-dione [Compound 13]
cytotoxicity (HEK293T cells [1]): ≤ 30%

5-(2-(2-hydroxy-4-nitrophenyl)hydrazono)pyrimidine-2,4,6(1H,3H,5H)-trione [Compound 7]
cytotoxicity (HEK293T cells [1]): ≤ 30%

5-(2-(2-hydroxyphenyl) hydrazono)pyrimidine-2,4,6(1H,3H,5H)-trione [Compound 5]
cytotoxicity (HEK293T cells [1]): 46% | cell death (HEK293T cells [2]): ~80% | IC50 (HEK293T cells [2]): 50.9 ± 2.5 mM | apoptosis (HEK293T cells [3]; IC50 of compound, 24 h): about 40% | necrosis (HEK293T cells [3]; IC50 of compound, 24 h): about 20% | apoptosis (HEK293T cells [3]; IC50 of compound, 48 h): ≈ 60% | cell death (HEK293T cells [3]; IC50 of compound, 48 h): ~80% | necrosis (HEK293T cells [3]; IC50 of compound, 48 h): about 20% | apoptotic effect (Annexin-V) (HEK293T cells [4]; 24 h and 48 h): more apoptotic effect compared to the other compounds | higher inhibitory effect compared to temozolomide (1321N1 cells): 10% | mortality (1321N1 cells): 20% | lower inhibitory effect compared to temozolomide (U-87 MG cells): 10% | mortality (U-87 MG cells): 10%

5-(2-(4,4-dimethyl-2,6-dioxocyclohexylidene)hydrazinyl)-4-hydroxybenzene-1,3-disulfonic acid [Compound 9]
cytotoxicity (HEK293T cells [1]): 42% | cytotoxicity at higher concentrations (HEK293T cells [2]): did not elicit significant cytotoxicity | cell death compared to the other compounds (HEK293T cells [3]): less cell death

5-chloro-2-hydroxy-3-(2-(2,4,6-trioxo-tetrahydropyrimidin-5(6H)-ylidene)hydrazinyl)benzenesulfonic acid [Compound 4]
cytotoxicity (HEK293T cells [1]): ≤ 30%

5-chloro-3-(2-(4,4-dimethyl-2,6-dioxocyclohexylidene)hydrazinyl)-2-hydroxybenzenesulfonic acid [Compound 8]
cytotoxicity (HEK293T cells [1]): 45% | cell death (HEK293T cells [2]): ~80% | IC50 (HEK293T cells [2]): 75.5 ± 2.3 mM | apoptosis/necrosis response compared with compound 5 (HEK293T cells [3]; IC50, 48 h): lower response | level of apoptosis (Annexin-V) (HEK293T cells [4]; 48 h): lower level of apoptosis

C[C@@H]1Cc2c(Cl)cc(C(=O)N[C@@H](Cc3ccccc3)C(=O)O)c(O)c2C(=O)O1 [Ochratoxin A]
intracellular calcium increase compared to untreated cells [5]: 45%

(E)-3-(2-(1-ethoxy-1,3-dioxobutan-2-ylidene)hydrazinyl)-2-hydroxy-5-nitrobenzenesulfonic acid [Compound 1]
cytotoxicity (HEK293T cells [1]): ≤ 30%

(Z)-5-chloro-2-hydroxy-3-(2-(4,4,4-trifluoro-1,3-dioxo-1-(thiophen-2-yl)butan-2-ylidene)hydrazinyl)benzenesulfonic acid [Compound 3]
cytotoxicity (HEK293T cells [1]): ≤ 30%
